Test results published in ChEMBL document CHEMBL1146090, “Similarity based virtual screening: a tool for targeted library design” (J Med Chem, 2006).

Key:
[1] = test system: Chlamydia pneumoniae; assay: Antibacterial activity against Chlamydia pneumoniae in HL cells at 50 uM; assay type: functional
In short: (§1)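 HL host cells (RPMI 1640, 10% FBS, 2 mM L-glutamine, 37 °C, 5% CO2) seeded 5×10^4/well; after 24 h, confluent monolayers inoculated by centrifugation (550 × g, 60 min) with C. pneumoniae Kajaani 7 EBs, 4×10^5 IFU/mL. Agent added in antibiotic-free medium plus 0.5 μg/mL cycloheximide; 72 h, 37 °C. Methanol-fixed; europium-labelled genus-specific antibody, time-resolved fluorometry. Two experiments on different days, six replicates each, averaged.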

[2] = test system: Chlamydia pneumoniae; assay: Antibacterial activity against Chlamydia pneumoniae in HL cells at 1 uM; assay type: functional; in short: as §1
[3] = test system: Chlamydia pneumoniae; assay: Antibacterial activity against Chlamydia pneumoniae in HL cells at 5 uM; assay type: functional; in short: as §1
[4] = Viability of HL cells at 50 uM; assay type: cell-based; settings: human, read-out: Activity
In short: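 Viable HL cells counted through intracellular LDH after 3 days exposure to 50 μM agent. Medium removed, cells washed twice and lysed, then LDH measured with the same kit. Percentage derived against LDH from unexposed cultures. Mean of four replicates, single experiment.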

[5] = test system: HL; assay: Cytotoxicity against HL cells at 50 uM; assay type: functional
[6] = test system: Chlamydia pneumoniae; assay: Antibacterial activity against Chlamydia pneumoniae in HL cells at 70 uM; assay type: functional; in short: as §1

## O=C(Nc1cccc(-c2nc3ccccc3[nH]2)c1)c1ccccc1
[1]
  inhibition at 50 µM: 69.6%
[2]
  inhibition at 1 µM: 14.6%
[3]
  inhibition at 5 µM: 19.7%
[4]
  viability at 50 µM: 95.5%
[5]
  cytotoxicity: 1.2%
[6]
  inhibition at 70 µM: 69.1%

## O=C(Nc1cccc(-c2nc3ccccc3[nH]2)c1)c1cccs1
[1]
  inhibition at 50 µM: 90.5%
[2]
  inhibition at 1 µM: 39.5%
[3]
  inhibition at 5 µM: 41.2%
[4]
  viability at 50 µM: 98%
[5]
  cytotoxicity: 1.2%
[6]
  inhibition at 70 µM: 92.6%

## N=C(NOC(=O)Nc1cccc(Cl)c1)c1ccc2nonc2c1
[1]
  inhibition at 50 µM: 85.5%
[2]
  inhibition at 1 µM: 0%
[3]
  inhibition at 5 µM: 6.8%
[4]
  viability at 50 µM: 99.3%
[5]
  cytotoxicity: 1.1%
[6]
  inhibition at 70 µM: 99.3%

## Nc1nc(Nc2ccccc2)nc(Nc2ccccc2)n1
[1]
  inhibition at 50 µM: 72.8%
[2]
  inhibition at 1 µM: 0%
[3]
  inhibition at 5 µM: 0%
[4]
  viability at 50 µM: 83.4%
[5]
  cytotoxicity: 3.7%
[6]
  inhibition at 70 µM: 100%

## c1ccc(-c2cc3ncnc(NCc4ccc5c(c4)OCO5)c3s2)cc1
[1]
  inhibition at 50 µM: 68.6%
[2]
  inhibition at 1 µM: 2.1%
[3]
  inhibition at 5 µM: 58.8%
[4]
  viability at 50 µM: 98.2%
[5]
  cytotoxicity: 0.4%
[6]
  inhibition at 70 µM: 71.2%

## O=C(Nc1ccc2c(c1)OCCO2)c1cccc(COc2cc(Cl)ccc2Cl)c1
[1]
  inhibition at 50 µM: 81.8%
[2]
  inhibition at 1 µM: 0%
[3]
  inhibition at 5 µM: 15.3%
[4]
  viability at 50 µM: 86.2%
[5]
  cytotoxicity: 2.3%
[6]
  inhibition at 70 µM: 93.6%

## Nc1nc(Nc2ccc(Cl)cc2)nc(-c2cc(Cl)ccc2O)n1
[1]
  inhibition at 50 µM: 79.8%
[2]
  inhibition at 1 µM: 0%
[3]
  inhibition at 5 µM: 76%
[4]
  viability at 50 µM: 95%
[5]
  cytotoxicity: 1.4%
[6]
  inhibition at 70 µM: 83.9%

## N=C(NOC(=O)Nc1ccccc1)c1ccc2nonc2c1
[1]
  inhibition at 50 µM: 56.1%
[2]
  inhibition at 1 µM: 0%
[3]
  inhibition at 5 µM: 0.2%
[4]
  viability at 50 µM: 100%
[5]
  cytotoxicity: 0%
[6]
  inhibition at 70 µM: 72.5%
